From ChEMBL document CHEMBL2021876, “New pyridobenzoxazepine derivatives derived from 5-(4-methylpiperazin-1-yl)-8-chloro-pyrido[2,3-b][1,5]benzoxazepine (JL13): chemical synthesis and pharmacological evaluation” (J Med Chem, 2012)

Molecular target: T1, 5-hydroxytryptamine receptor 1A (Homo sapiens) (UniProt P08908)
T1 sequence (whole entry): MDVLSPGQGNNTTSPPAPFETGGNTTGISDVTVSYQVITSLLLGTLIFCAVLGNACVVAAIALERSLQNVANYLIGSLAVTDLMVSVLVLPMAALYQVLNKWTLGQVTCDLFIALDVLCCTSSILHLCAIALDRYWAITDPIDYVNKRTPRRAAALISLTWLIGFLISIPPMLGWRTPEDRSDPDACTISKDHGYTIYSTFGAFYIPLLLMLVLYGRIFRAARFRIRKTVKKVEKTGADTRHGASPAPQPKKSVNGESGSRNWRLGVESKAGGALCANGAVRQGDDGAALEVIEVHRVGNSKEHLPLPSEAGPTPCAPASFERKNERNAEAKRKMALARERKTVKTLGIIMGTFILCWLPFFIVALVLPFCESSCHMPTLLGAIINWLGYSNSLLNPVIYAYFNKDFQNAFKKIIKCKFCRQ
Assay: Displacement of [3H]8-OH-DPAT from human recombinant 5HT1A receptor expressed in CHO cells at 10^-6 M after 60 mins by liquid scintillation counting
Assay type: cell-based
Settings: not given

SMILES	inhibition [%]
CN1CCN(C2=Nc3cc(Cl)ccc3Oc3ncccc32)CC1.O=C(O)/C=C/C(=O)O	44
OCCOCCN1CCN(C2=Nc3cc(Cl)ccc3Oc3ncccc32)CC1	26
Clc1ccc2c(c1)N=C(NCCN1CCOCC1)c1cccnc1O2	-8

System: not listed separately
Assay: In vivo displacement of [3H]Nemonapride from dopamine D4 receptor in Sprague-Dawley rat nucleus accumbens at 10 mg/kg, ip qd for 28 days by autoradiography relative to control
Assay type: functional
Settings: values are per cent of control, route intraperitoneal

SMILES	residual binding, % of control at 10 mg/kg [%]
CN1CCN(C2=Nc3cc(Cl)ccc3Oc3ncccc32)CC1.O=C(O)/C=C/C(=O)O	161

Molecular target: T2, D(4) dopamine receptor (Homo sapiens) (UniProt P21917)
T2 sequence (whole entry): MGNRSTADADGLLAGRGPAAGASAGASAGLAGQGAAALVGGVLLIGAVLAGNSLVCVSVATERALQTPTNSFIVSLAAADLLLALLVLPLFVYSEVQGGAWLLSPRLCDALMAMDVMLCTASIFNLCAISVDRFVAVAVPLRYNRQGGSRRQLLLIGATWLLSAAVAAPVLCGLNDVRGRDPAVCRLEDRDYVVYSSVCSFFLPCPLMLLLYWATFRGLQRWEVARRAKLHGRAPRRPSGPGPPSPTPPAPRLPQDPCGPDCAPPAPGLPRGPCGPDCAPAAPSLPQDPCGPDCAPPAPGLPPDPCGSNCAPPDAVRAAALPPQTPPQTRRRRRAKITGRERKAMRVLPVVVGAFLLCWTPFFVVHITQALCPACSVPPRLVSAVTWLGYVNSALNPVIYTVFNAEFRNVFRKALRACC
Assay: Displacement of [3H]-YM09151-2 from human cloned dopamine D4 receptor expressed in insect Sf9 cells at 10^-6 M after 60 mins by liquid scintillation counting
Settings: not given

SMILES	inhibition [%]
OCCOCCN1CCN(C2=Nc3cc(Cl)ccc3Oc3ncccc32)CC1	22
Clc1ccc2c(c1)N=C(NCCN1CCOCC1)c1cccnc1O2	-8

System: not listed separately
Assay: In vivo displacement of [3H]Ketanserin from 5HT2A receptor in Sprague-Dawley rat medial-prefrontal cortex at 10 mg/kg, ip qd for 28 days by autoradiography relative to control
Assay type: functional
Settings: values are per cent of control, route intraperitoneal

SMILES	residual binding, % of control at 10 mg/kg [%]
CN1CCN(C2=Nc3cc(Cl)ccc3Oc3ncccc32)CC1.O=C(O)/C=C/C(=O)O	62

Molecular target: D(2) dopamine receptor (Rattus norvegicus) (UniProt P61169)
Assay: In vivo displacement of [3H]Nemonapride from dopamine D2 receptor in Sprague-Dawley rat dorsolateral frontal cortex at 10 mg/kg, ip qd for 28 days by autoradiography relative to control
Assay type: functional, organism-based
Design: dose 10 mg/kg
Settings: values are per cent of control

Chain of D(2) dopamine receptor (Rattus norvegicus) (P61169 whole entry): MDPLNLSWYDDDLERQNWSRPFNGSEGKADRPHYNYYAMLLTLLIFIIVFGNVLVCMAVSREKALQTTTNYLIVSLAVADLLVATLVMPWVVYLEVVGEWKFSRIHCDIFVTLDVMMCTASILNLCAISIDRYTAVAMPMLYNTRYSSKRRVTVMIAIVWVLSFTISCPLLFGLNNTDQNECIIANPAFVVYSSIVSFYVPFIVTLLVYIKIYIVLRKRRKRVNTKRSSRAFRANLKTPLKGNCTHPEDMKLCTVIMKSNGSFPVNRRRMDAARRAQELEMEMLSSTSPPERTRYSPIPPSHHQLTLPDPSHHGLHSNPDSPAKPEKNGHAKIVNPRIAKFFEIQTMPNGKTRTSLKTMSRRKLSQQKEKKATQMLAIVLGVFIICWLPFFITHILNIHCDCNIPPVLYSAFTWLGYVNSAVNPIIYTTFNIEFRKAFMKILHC

SMILES	residual binding, % of control [%]
CN1CCN(C2=Nc3cc(Cl)ccc3Oc3ncccc32)CC1.O=C(O)/C=C/C(=O)O	93

System: Hippocampus
Assay: In vivo displacement of [3H]Nemonapride from dopamine D4 receptor in Sprague-Dawley rat hippocampus at 10 mg/kg, ip qd for 28 days by autoradiography relative to control
Assay type: functional
Settings: values are per cent of control, route intraperitoneal

SMILES	residual binding, % of control at 10 mg/kg [%]
CN1CCN(C2=Nc3cc(Cl)ccc3Oc3ncccc32)CC1.O=C(O)/C=C/C(=O)O	157

Molecular target: T3, D(4) dopamine receptor (Homo sapiens, UniProt P21917)
T3 sequence (P21917 whole entry): T2 sequence (whole entry)
Assay: Displacement of [3H]-YM09151-2 from human cloned dopamine D4 receptor expressed in insect Sf9 cells after 60 mins by liquid scintillation counting
Settings: not given

SMILES	Ki [nM]
Clc1ccc2c(c1)N=C(N1CCN(C3CCCCC3)CC1)c1cccnc1O2	798
Clc1ccc2c(c1)N=C(N1CCN(CCc3ccccc3)CC1)c1cccnc1O2	42

Molecular target: D(2) dopamine receptor (Rattus norvegicus) (UniProt P61169)
Assay: In vivo displacement of [3H]Nemonapride from dopamine D2 receptor in Sprague-Dawley rat entorhinal cortex at 10 mg/kg, ip qd for 28 days by autoradiography relative to control
Assay type: functional, organism-based
Design: dose 10 mg/kg
Settings: values are per cent of control

SMILES	residual binding, % of control [%]
CN1CCN(C2=Nc3cc(Cl)ccc3Oc3ncccc32)CC1.O=C(O)/C=C/C(=O)O	110

Molecular target: T4, 5-hydroxytryptamine receptor 2A (Homo sapiens, UniProt P28223)
Assay: Displacement of [3H]ketanserin from human recombinant 5HT2A receptor expressed in CHO cells at 10^-6 M after 60 mins by liquid scintillation counting
Assay type: cell-based
Settings: not given

T4 sequence (P28223 whole entry): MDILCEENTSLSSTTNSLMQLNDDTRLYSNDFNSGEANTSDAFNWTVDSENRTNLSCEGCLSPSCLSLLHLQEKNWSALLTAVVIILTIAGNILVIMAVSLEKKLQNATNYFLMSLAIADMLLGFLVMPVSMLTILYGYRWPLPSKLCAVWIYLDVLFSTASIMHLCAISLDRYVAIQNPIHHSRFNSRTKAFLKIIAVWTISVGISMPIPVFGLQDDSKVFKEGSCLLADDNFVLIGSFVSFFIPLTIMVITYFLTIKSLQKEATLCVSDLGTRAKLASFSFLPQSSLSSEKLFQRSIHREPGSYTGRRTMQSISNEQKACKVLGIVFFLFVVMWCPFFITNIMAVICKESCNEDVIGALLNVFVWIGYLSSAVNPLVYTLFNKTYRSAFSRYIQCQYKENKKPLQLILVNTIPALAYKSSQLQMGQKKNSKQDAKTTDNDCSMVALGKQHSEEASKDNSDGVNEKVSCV

SMILES	inhibition [%]
OCCOCCN1CCN(C2=Nc3cc(Cl)ccc3Oc3ncccc32)CC1	30

System: Hippocampus
Assay: In vivo displacement of [3H]SCH-23390 from dopamine D1 receptor in Sprague-Dawley rat hippocampus at 3.87 mg/kg, ip qd for 28 days by autoradiography relative to control
Assay type: functional
Settings: values are per cent of control, route intraperitoneal
How it was run: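 Rats (male Sprague-Dawley, N = 8/group) were dosed ip daily for 28 days against vehicle controls, and 10 μm frozen coronal brain sections were cut. After 1 h preincubation, sections were incubated 1 h at room temperature in 50 mM Tris-HCl pH 7.4 with 120 mM NaCl, 5 mM KCl, 2 mM CaCl2 and 1 mM MgCl2. Incubation used 1 nM [3H]SCH-23390 plus 100 nM ketanserin. Nonspecific binding: 1 μM cis-flupenthixol. […] autoradiography, fmol/mg tissue as % of control.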

SMILES	residual binding, % of control at 3.87 mg/kg [%]
Clc1ccc2c(c1)N=C(N1CCN(CCc3ccccc3)CC1)c1cccnc1O2	114

Molecular target: T5, 5-hydroxytryptamine receptor 1A (Homo sapiens, UniProt P08908)
T5 sequence (P08908 whole entry): T1 sequence (whole entry)
Assay: Displacement of [3H]8-OH-DPAT from human recombinant 5HT1A receptor expressed in CHO cells after 60 mins by liquid scintillation counting
Assay type: cell-based
Settings: not given

SMILES	Ki [nM]
Clc1ccc2c(c1)N=C(N1CCN(C3CCCCC3)CC1)c1cccnc1O2	131
Clc1ccc2c(c1)N=C(N1CCN(CCc3ccccc3)CC1)c1cccnc1O2	19

System: not listed separately
Assay: Lipophilicity, log K of the compound in IAM-PC-DD2 HPLC column by UV method
Assay type: physicochemical
Settings: artificial membrane

SMILES	log K
Clc1ccc2c(c1)N=C(N1CCN(C3CCCCC3)CC1)c1cccnc1O2	4.34
Clc1ccc2c(c1)N=C(N1CCN(CCc3ccccc3)CC1)c1cccnc1O2	4.45
CN1CCN(C2=Nc3cc(Cl)ccc3Nc3ccccc32)CC1 [CLOZAPINE]	3.55
OCCOCCN1CCN(C2=Nc3ccccc3Sc3ccccc32)CC1 [QUETIAPINE]	2.84
CN1CCN(C2=Nc3cc(Cl)ccc3Oc3ncccc32)CC1.O=C(O)/C=C/C(=O)O	2.95
OCCOCCN1CCN(C2=Nc3cc(Cl)ccc3Oc3ncccc32)CC1	2.55
Clc1ccc2c(c1)N=C(NCCN1CCOCC1)c1cccnc1O2	2.63
Clc1ccc2c(c1)C(N1CCNCC1)=Nc1ccccc1O2 [AMOXAPINE]	3.17

System: not listed separately
Assay: In vivo displacement of [3H]SCH-23390 from dopamine D1 receptor in Sprague-Dawley rat entorhinal cortex at 10 mg/kg, ip qd for 28 days by autoradiography relative to control
Assay type: functional
Settings: route intraperitoneal

SMILES	inhibition in vivo at 10 mg/kg [%]
CN1CCN(C2=Nc3cc(Cl)ccc3Oc3ncccc32)CC1.O=C(O)/C=C/C(=O)O	97

Molecular target: T4, 5-hydroxytryptamine receptor 2A
Assay: Displacement of [3H]ketanserin from human recombinant 5HT2A receptor expressed in CHO cells after 60 mins by liquid scintillation counting
Assay type: cell-based
Settings: not given

SMILES	Ki [nM]
Clc1ccc2c(c1)N=C(N1CCN(C3CCCCC3)CC1)c1cccnc1O2	92
Clc1ccc2c(c1)N=C(N1CCN(CCc3ccccc3)CC1)c1cccnc1O2	180
CN1CCN(C2=Nc3cc(Cl)ccc3Oc3ncccc32)CC1.O=C(O)/C=C/C(=O)O	204
Clc1ccc2c(c1)N=C(NCCN1CCOCC1)c1cccnc1O2	> 1000

System: not listed separately
Assay: In vivo displacement of [3H]Ketanserin from 5HT2A receptor in Sprague-Dawley rat dorsolateral frontal cortex at 10 mg/kg, ip qd for 28 days by autoradiography relative to control
Assay type: functional
Settings: values are per cent of control, route intraperitoneal

SMILES	residual binding, % of control at 10 mg/kg [%]
CN1CCN(C2=Nc3cc(Cl)ccc3Oc3ncccc32)CC1.O=C(O)/C=C/C(=O)O	65

System: Caudate-putamen
Assay: In vivo displacement of [3H]Nemonapride from dopamine D4 receptor in Sprague-Dawley rat medial part of caudate putamen at 10 mg/kg, ip qd for 28 days by autoradiography relative to control
Assay type: functional
Settings: values are per cent of control, route intraperitoneal

SMILES	residual binding, % of control at 10 mg/kg [%]
CN1CCN(C2=Nc3cc(Cl)ccc3Oc3ncccc32)CC1.O=C(O)/C=C/C(=O)O	152

System: Caudate-putamen
Assay: In vivo displacement of [3H]Nemonapride from dopamine D4 receptor in Sprague-Dawley rat lateral part of caudate putamen at 10 mg/kg, ip qd for 28 days by autoradiography relative to control
Assay type: functional
Settings: values are per cent of control, route intraperitoneal

SMILES	residual binding, % of control at 10 mg/kg [%]
CN1CCN(C2=Nc3cc(Cl)ccc3Oc3ncccc32)CC1.O=C(O)/C=C/C(=O)O	140

Molecular target: T6, Alpha-2A adrenergic receptor (Homo sapiens, UniProt P08913)
T6 sequence (P08913 whole entry): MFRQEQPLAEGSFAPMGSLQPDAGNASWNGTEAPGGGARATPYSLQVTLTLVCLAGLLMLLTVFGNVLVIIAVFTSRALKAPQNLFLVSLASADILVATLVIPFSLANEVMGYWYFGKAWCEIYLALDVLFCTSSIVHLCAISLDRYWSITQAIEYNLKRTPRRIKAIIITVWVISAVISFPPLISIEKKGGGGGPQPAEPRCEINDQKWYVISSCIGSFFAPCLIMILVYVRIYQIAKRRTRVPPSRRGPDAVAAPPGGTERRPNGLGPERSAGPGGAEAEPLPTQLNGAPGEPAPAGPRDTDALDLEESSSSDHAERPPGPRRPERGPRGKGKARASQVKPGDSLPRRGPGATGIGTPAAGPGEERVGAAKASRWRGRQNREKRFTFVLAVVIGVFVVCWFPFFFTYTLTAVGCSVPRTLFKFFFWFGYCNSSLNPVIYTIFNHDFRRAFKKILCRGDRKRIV
Assay: Displacement of [3H]-MK-912 from human cloned adrenergic alpha2A receptor expressed in insect Sf9 membranes after 60 mins by liquid scintillation counting
Assay type: cell membranes
Settings: not given
How it was run: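 Membranes from Sf9 cells expressing cloned human α2A-adrenoceptor. Nonspecific binding defined with 10 μM WB4101. Filtered on GF/C and counted by scintillation.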

SMILES	Ki [nM]
Clc1ccc2c(c1)N=C(N1CCN(C3CCCCC3)CC1)c1cccnc1O2	412
Clc1ccc2c(c1)N=C(N1CCN(CCc3ccccc3)CC1)c1cccnc1O2	374
CN1CCN(C2=Nc3cc(Cl)ccc3Oc3ncccc32)CC1.O=C(O)/C=C/C(=O)O	180
OCCOCCN1CCN(C2=Nc3cc(Cl)ccc3Oc3ncccc32)CC1	452

System: Caudate-putamen
Assay: In vivo displacement of [3H]8-OH-DPAT from 5HT1A receptor in Sprague-Dawley rat medial part of caudate putamen at 10 mg/kg, ip qd for 28 days by autoradiography relative to control
Assay type: functional
Settings: route intraperitoneal

SMILES	inhibition in vivo at 10 mg/kg [%]
CN1CCN(C2=Nc3cc(Cl)ccc3Oc3ncccc32)CC1.O=C(O)/C=C/C(=O)O	97

Molecular target: D(2) dopamine receptor (Rattus norvegicus) (UniProt P61169)
Assay: In vivo displacement of [3H]Nemonapride from dopamine D2 receptor in Sprague-Dawley rat medial-prefrontal cortex at 10 mg/kg, ip qd for 28 days by autoradiography relative to control
Assay type: functional, organism-based
Design: dose 10 mg/kg
Settings: values are per cent of control

SMILES	residual binding, % of control [%]
CN1CCN(C2=Nc3cc(Cl)ccc3Oc3ncccc32)CC1.O=C(O)/C=C/C(=O)O	132

System: not listed separately
Assay: In vivo displacement of [3H]Nemonapride from dopamine D4 receptor in Sprague-Dawley rat nucleus accumbens at 3.87 mg/kg, ip qd for 28 days by autoradiography relative to control
Assay type: functional
Settings: values are per cent of control, route intraperitoneal
How it was run: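 Male Sprague-Dawley rats (200–225 g, N = 8/group) got daily ip doses or vehicle for 28 days. Brains were frozen and cut into 10 μm coronal sections. Sections were preincubated 1 h at room temperature in Tris-HCl pH 7.4/NaCl/KCl/CaCl2/MgCl2 buffer, then incubated 1 h with 1 nM [3H]nemonapride, 300 nM S(−)-raclopride, 0.5 μM DTG and 0.1 μM pindolol. Nonspecific binding: 10 μM S(−)-sulpiride. Binding in fmol/mg tissue, % of vehicle.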

SMILES	residual binding, % of control at 3.87 mg/kg [%]
Clc1ccc2c(c1)N=C(N1CCN(CCc3ccccc3)CC1)c1cccnc1O2	225
